What was measured:
[1] = Volume of distribution at steady state in beagle dog plasma at 0.19 mg/kg, iv and 0.19 mg/kg, po by LC-MS/MS method; format: ADME, organism-based, Canis lupus familiaris; conditions: read-out: Vdss
Summary of the method: (§1)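 Dogs dosed iv and po in N-in-1 (cassette) format. The same vehicle was used for both routes: 70% water, 10% ethanol, 10% dimethylacetamide, 10% polypropylene glycol.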

Coagulation factor XI = Coagulation factor XI (Homo sapiens, UniProt P03951)
[2] = Oral bioavailability in beagle dog plasma at 0.19 mg/kg by LC-MS/MS method; format: ADME, organism-based, Canis lupus familiaris; summary of the method: as §1
[3] = Clearance in beagle dog plasma at 0.19 mg/kg, iv and 0.19 mg/kg, po administered in cassette format by LC-MS/MS method; format: ADME, organism-based, Canis lupus familiaris; summary of the method: as §1
[4] = Half life in beagle dog plasma at 0.19 mg/kg, iv and 0.19 mg/kg, po by LC-MS/MS method; format: ADME, organism-based, Canis lupus familiaris; summary of the method: as §1
Plasma = experiment: Anticoagulant activity in human plasma assessed as concentration required for 50% increase in activated partial thromboplastin time by automated coagulation analyzer; format: functional
Summary of the method: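 aPTT clotting assay in pooled normal human plasma on an automated coagulation analyzer with commercial reagents. EC1.5x is the inhibitor plasma concentration giving a 50% increase in clotting time over the no-inhibitor control.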

[5] = AUC in beagle dog plasma at 0.19 mg/kg, iv and 0.19 mg/kg, po by LC-MS/MS method; format: ADME, organism-based, Canis lupus familiaris; summary of the method: as §1
[6] = Oral bioavailability in beagle dog plasma at 0.8 mg/kg by LC-MS/MS method; format: ADME, organism-based, Canis lupus familiaris; summary of the method: as §1
[7] = AUC in beagle dog plasma at 0.4 mg/kg, iv and 0.8 mg/kg, po by LC-MS/MS method; format: ADME, organism-based, Canis lupus familiaris; summary of the method: as §1
[8] = Clearance in beagle dog plasma at 0.4 mg/kg, iv and 0.8 mg/kg, po administered in cassette format by LC-MS/MS method; format: ADME, organism-based, Canis lupus familiaris; summary of the method: as §1
[9] = Volume of distribution at steady state in beagle dog plasma at 0.4 mg/kg, iv and 0.8 mg/kg, po by LC-MS/MS method; format: ADME, organism-based, Canis lupus familiaris; conditions: read-out: Vdss; summary of the method: as §1
[10] = Half life in beagle dog plasma at 0.4 mg/kg, iv and 0.8 mg/kg, po by LC-MS/MS method; format: ADME, organism-based, Canis lupus familiaris; summary of the method: as §1
[11] = Oral bioavailability in beagle dog plasma at 0.2 mg/kg by LC-MS/MS method; format: ADME, organism-based, Canis lupus familiaris; summary of the method: as §1
Canis familiaris [12] = experiment: Oral bioavailability in beagle dog plasma at 1 mg/kg dosed in discrete format by LC-MS/MS method; format: ADME, organism-based, Canis lupus familiaris; conditions: in vivo
Summary of the method: (§2)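 Discrete oral dosing in dog at 1 mpk. Oral vehicle: 70% PEG400, 20% TPGS, 10% ethanol.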

[13] = target: Tissue-type plasminogen activator (Homo sapiens, UniProt P00750); experiment: Inhibition of human TPA assessed as reduction in release of p-nitroaniline after 10 to 120 mins by Michaelis-Menten equation analysis
Chain of Tissue-type plasminogen activator (P00750 whole entry): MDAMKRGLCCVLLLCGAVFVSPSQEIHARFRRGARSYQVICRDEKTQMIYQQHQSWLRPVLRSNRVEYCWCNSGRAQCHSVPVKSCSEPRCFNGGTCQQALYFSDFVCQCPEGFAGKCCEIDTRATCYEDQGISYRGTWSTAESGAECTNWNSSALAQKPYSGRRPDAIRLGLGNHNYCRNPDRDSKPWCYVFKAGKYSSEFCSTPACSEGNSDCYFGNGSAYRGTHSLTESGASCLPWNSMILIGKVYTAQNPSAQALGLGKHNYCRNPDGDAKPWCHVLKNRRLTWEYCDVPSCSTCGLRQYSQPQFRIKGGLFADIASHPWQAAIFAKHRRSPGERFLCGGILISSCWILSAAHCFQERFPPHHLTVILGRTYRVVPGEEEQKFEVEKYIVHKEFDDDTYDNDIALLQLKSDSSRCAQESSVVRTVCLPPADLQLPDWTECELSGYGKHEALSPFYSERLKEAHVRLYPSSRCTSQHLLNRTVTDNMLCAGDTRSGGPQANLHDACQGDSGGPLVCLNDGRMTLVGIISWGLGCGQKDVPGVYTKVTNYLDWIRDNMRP
Summary of the method: (§3)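 Purified human enzymes with commercial synthetic peptide substrates. IC50 from 4–11 inhibitor concentrations, run in duplicate at a fixed substrate concentration (standard error <20%). Ki = IC50/(1+S/Km), assuming competitive inhibition.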

[14] = target: Vitamin K-dependent protein C (Homo sapiens, UniProt P04070); experiment: Inhibition of human activated protein C assessed as reduction in release of p-nitroaniline after 10 to 120 mins by Michaelis-Menten equation analysis; summary of the method: as §3
Chain of Vitamin K-dependent protein C (P04070 43-197 limits assumed): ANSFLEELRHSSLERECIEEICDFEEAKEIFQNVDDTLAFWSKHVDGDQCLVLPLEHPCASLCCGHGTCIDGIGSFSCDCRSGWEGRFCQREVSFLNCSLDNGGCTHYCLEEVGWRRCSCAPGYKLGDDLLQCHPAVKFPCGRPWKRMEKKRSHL
Chain of Vitamin K-dependent protein C (P04070 212-461 limits assumed): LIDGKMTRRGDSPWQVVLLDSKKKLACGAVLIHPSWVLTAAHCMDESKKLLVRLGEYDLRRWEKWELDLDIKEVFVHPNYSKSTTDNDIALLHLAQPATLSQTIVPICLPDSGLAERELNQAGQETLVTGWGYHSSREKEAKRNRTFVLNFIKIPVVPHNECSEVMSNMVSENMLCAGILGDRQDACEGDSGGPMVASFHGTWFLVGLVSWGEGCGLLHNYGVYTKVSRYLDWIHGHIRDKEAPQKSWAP

[15] = Volume of distribution at steady state in beagle dog plasma at 0.25 mg/kg, iv and 0.2 mg/kg, po by LC-MS/MS method; format: ADME, organism-based, Canis lupus familiaris; conditions: read-out: Vdss; summary of the method: as §1
[16] = Half life in beagle dog plasma at 0.25 mg/kg, iv and 0.2 mg/kg, po by LC-MS/MS method; format: ADME, organism-based, Canis lupus familiaris; summary of the method: as §1
Plasma kallikrein = Plasma kallikrein (Homo sapiens, UniProt P03952); experiment: Inhibition of human plasma kallikrein assessed as reduction in release of p-nitroaniline after 10 to 120 mins by Michaelis-Menten equation analysis; format: cell-free; summary of the method: as §3
Chain of Plasma kallikrein (P03952 20-390 limits assumed): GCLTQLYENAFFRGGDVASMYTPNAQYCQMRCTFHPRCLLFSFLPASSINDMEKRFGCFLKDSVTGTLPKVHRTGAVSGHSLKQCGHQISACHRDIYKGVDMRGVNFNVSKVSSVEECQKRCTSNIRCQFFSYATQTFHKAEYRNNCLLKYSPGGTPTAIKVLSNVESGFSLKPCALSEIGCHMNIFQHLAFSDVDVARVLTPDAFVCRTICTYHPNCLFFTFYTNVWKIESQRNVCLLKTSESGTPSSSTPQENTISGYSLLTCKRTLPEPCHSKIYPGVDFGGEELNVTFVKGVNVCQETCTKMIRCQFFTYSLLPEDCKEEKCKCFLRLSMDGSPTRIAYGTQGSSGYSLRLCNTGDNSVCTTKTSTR
Chain of Plasma kallikrein (P03952 391-638 limits assumed): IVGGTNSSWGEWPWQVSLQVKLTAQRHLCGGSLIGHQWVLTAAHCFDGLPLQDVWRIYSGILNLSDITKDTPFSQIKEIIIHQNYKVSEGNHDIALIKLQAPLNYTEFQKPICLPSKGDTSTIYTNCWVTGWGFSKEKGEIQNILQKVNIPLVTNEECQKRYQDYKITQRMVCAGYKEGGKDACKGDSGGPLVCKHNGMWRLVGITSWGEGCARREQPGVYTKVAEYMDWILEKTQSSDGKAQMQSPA

[17] = AUC in beagle dog plasma at 0.25 mg/kg, iv and 0.2 mg/kg, po by LC-MS/MS method; format: ADME, organism-based, Canis lupus familiaris; summary of the method: as §1
Plasminogen = Plasminogen (Homo sapiens, UniProt P00747); experiment: Inhibition of human plasmin assessed as reduction in release of p-nitroaniline after 10 to 120 mins by Michaelis-Menten equation analysis; summary of the method: as §3
Chain of Plasminogen (P00747 97-580 limits assumed): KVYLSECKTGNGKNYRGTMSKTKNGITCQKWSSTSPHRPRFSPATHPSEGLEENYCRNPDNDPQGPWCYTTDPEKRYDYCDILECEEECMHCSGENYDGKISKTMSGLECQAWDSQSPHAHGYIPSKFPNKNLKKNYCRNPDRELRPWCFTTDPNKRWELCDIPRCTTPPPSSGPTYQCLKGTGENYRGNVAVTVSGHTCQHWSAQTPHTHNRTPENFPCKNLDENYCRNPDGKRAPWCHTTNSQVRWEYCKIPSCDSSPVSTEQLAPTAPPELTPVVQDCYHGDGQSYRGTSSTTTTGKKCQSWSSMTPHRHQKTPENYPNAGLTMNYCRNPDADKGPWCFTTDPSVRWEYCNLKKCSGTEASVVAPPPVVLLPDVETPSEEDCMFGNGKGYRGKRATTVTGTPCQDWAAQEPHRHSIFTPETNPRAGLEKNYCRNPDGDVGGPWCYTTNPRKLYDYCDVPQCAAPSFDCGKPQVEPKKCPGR
Chain of Plasminogen (P00747 581-810 limits assumed): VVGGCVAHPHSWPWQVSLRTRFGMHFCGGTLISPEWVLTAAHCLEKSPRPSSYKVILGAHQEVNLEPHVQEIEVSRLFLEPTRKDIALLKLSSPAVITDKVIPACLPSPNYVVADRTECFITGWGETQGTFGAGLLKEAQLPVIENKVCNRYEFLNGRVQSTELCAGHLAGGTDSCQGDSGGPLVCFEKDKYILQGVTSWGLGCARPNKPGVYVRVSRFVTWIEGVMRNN

Canis familiaris [18] = experiment: AUC in beagle dog plasma at 1 mg/kg, po dosed in discrete format by LC-MS/MS method; format: ADME, organism-based, Canis lupus familiaris; conditions: in vivo; summary of the method: as §2
[19] = target: Urokinase-type plasminogen activator (Homo sapiens, UniProt P00749); experiment: Inhibition of human urokinase assessed as reduction in release of p-nitroaniline after 10 to 120 mins by Michaelis-Menten equation analysis; summary of the method: as §3
Coagulation factor VII = target: T1, Coagulation factor VII (Homo sapiens, UniProt P08709); experiment: Inhibition of human coagulation factor 7a assessed as reduction in release of p-nitroaniline after 10 to 120 mins by Michaelis-Menten equation analysis; summary of the method: as §3
T1 sequence (P08709 whole entry): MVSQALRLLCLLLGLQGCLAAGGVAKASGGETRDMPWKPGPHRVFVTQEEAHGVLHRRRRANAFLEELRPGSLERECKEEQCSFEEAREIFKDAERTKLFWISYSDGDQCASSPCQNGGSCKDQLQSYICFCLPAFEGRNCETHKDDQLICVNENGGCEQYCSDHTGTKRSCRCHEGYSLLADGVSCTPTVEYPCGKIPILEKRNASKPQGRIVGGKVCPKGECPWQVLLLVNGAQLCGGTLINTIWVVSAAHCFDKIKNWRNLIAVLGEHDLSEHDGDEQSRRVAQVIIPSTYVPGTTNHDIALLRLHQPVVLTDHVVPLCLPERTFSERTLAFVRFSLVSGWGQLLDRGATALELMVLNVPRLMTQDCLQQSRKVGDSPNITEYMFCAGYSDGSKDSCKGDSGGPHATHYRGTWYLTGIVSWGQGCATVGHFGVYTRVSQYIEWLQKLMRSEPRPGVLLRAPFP

[20] = Inhibition of human […] chymotrypsin assessed as reduction in release of p-nitroaniline after 10 to 120 mins by Michaelis-Menten equation analysis
Trypsin = Trypsin (Homo sapiens, UniProt P07477+P07478+P35030); experiment: Inhibition of human coagulation trypsin assessed as reduction in release of p-nitroaniline after 10 to 120 mins by Michaelis-Menten equation analysis; format: protein assay; summary of the method: as §3
Canis familiaris [21] = experiment: Clearance in beagle dog plasma at 0.25 mg/kg, iv and 0.2 mg/kg, po administered in cassette format by LC-MS/MS method; format: ADME, organism-based, Canis lupus familiaris; conditions: in vivo; summary of the method: as §1
Coagulation factor X = Coagulation factor X (Homo sapiens, UniProt P00742); experiment: Inhibition of human coagulation factor 10a assessed as reduction in release of p-nitroaniline after 10 to 120 mins by Michaelis-Menten equation analysis; summary of the method: as §3
Chain of Coagulation factor X (P00742 41-179 limits assumed): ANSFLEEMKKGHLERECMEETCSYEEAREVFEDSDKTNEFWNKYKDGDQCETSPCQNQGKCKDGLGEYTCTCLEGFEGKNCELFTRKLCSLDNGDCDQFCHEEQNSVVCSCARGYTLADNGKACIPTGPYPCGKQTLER
Chain of Coagulation factor X (P00742 235-488 limits assumed): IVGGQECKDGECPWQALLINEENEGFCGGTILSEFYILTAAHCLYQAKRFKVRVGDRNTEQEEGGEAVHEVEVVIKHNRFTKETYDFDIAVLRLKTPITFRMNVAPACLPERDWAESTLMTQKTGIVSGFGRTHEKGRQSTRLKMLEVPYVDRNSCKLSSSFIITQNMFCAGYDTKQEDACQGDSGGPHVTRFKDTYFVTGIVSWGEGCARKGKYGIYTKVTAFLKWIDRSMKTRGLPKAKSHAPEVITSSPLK

Prothrombin = Prothrombin (Homo sapiens, UniProt P00734); experiment: Inhibition of human coagulation thrombin assessed as reduction in release of p-nitroaniline after 10 to 120 mins by Michaelis-Menten equation analysis; summary of the method: as §3
[22] = AUC in beagle dog plasma at 0.2 mg/kg, iv and 0.29 mg/kg, po by LC-MS/MS method; format: ADME, organism-based, Canis lupus familiaris; summary of the method: as §1
[23] = Volume of distribution at steady state in beagle dog plasma at 0.2 mg/kg, iv and 0.29 mg/kg, po by LC-MS/MS method; format: ADME, organism-based, Canis lupus familiaris; conditions: read-out: Vdss; summary of the method: as §1
[24] = Half life in beagle dog plasma at 0.2 mg/kg, iv and 0.29 mg/kg, po by LC-MS/MS method; format: ADME, organism-based, Canis lupus familiaris; summary of the method: as §1
[25] = Oral bioavailability in beagle dog plasma at 0.29 mg/kg by LC-MS/MS method; format: ADME, organism-based, Canis lupus familiaris; summary of the method: as §1
[26] = Clearance in beagle dog plasma at 0.2 mg/kg, iv and 0.29 mg/kg, po administered in cassette format by LC-MS/MS method; format: ADME, organism-based, Canis lupus familiaris; summary of the method: as §1
[27] = Volume of distribution at steady state in beagle dog plasma at 0.28 mg/kg, iv and 0.62 mg/kg, po by LC-MS/MS method; format: ADME, organism-based, Canis lupus familiaris; conditions: read-out: Vdss; summary of the method: as §1
[28] = AUC in beagle dog plasma at 0.28 mg/kg, iv and 0.62 mg/kg, po by LC-MS/MS method; format: ADME, organism-based, Canis lupus familiaris; summary of the method: as §1
[29] = Half life in beagle dog plasma at 0.28 mg/kg, iv and 0.62 mg/kg, po by LC-MS/MS method; format: ADME, organism-based, Canis lupus familiaris; summary of the method: as §1
[30] = Clearance in beagle dog plasma at 0.28 mg/kg, iv and 0.62 mg/kg, po administered in cassette format by LC-MS/MS method; format: ADME, organism-based, Canis lupus familiaris; summary of the method: as §1
[31] = Oral bioavailability in beagle dog plasma at 0.62 mg/kg by LC-MS/MS method; format: ADME, organism-based, Canis lupus familiaris; summary of the method: as §1
Coagulation factor IX = Coagulation factor IX (Homo sapiens, UniProt P00740); experiment: Inhibition of human coagulation factor 9a assessed as reduction in release of p-nitroaniline after 10 to 120 mins by Michaelis-Menten equation analysis; summary of the method: as §3
Chain of Coagulation factor IX (P00740 47-191 limits assumed): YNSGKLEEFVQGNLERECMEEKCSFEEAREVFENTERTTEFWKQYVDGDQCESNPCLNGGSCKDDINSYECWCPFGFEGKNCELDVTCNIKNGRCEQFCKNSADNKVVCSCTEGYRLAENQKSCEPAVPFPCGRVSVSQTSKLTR
Chain of Coagulation factor IX (P00740 227-461 limits assumed): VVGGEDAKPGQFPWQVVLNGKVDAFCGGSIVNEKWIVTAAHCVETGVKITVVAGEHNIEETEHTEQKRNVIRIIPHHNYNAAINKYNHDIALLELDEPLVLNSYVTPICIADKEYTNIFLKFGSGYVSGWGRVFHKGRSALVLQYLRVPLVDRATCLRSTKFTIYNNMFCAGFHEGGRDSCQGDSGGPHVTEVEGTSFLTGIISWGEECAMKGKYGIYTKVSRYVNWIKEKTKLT

Chain of Coagulation factor XI (P03951 19-387 limits assumed): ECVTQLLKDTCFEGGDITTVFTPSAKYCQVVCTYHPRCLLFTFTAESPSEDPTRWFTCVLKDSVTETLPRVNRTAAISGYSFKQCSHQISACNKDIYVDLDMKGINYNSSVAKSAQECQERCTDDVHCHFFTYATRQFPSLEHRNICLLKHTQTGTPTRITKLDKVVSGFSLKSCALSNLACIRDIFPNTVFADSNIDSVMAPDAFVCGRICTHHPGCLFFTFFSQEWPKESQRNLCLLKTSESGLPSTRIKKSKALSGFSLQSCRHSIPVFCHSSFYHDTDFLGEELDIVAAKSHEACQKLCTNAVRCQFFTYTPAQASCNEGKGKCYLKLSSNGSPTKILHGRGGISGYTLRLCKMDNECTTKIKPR
Chain of Coagulation factor XI (P03951 388-625 limits assumed): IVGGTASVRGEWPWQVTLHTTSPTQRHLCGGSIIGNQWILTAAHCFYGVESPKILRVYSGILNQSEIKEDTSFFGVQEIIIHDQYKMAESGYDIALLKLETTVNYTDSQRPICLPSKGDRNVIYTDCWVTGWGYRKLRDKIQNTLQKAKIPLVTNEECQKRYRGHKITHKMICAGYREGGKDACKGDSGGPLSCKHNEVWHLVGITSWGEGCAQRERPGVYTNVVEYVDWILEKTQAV

| SMILES | Ki (Coagulation factor XI) [µM] | Ki [13] [µM] | Ki [14] [µM] | Ki (Plasma kallikrein) [µM] | Ki (Plasminogen) [µM] | Ki [19] [µM] | Ki (Coagulation factor VII) [µM] | Ki [20] [µM] | Ki (Trypsin) [µM] | Ki (Coagulation factor X) [µM] | Ki (Prothrombin) [µM] | EC1.5 (Plasma) [µM] | further results |
| --- | --- | --- | --- | --- | --- | --- | --- | --- | --- | --- | --- | --- | --- |
| COC(=O)Nc1ccc(-c2cc([C@H](Cc3ccccc3)NC(=O)/C=C/c3cc(Cl)ccc3-n3cnnn3)ccn2)cc1 | 0.011 |  |  |  |  |  |  |  |  |  |  | 26 | Vd [1]: 1.6 L/kg; bioavailability [2]: 34%; clearance [3]: 5.6 mL/min/kg; half-life [4]: 3.7 h; AUC [5]: 0.28 µM·h |
| COC(=O)Nc1ccc(-c2ccnc([C@H](Cc3ccccc3)NC(=O)/C=C/c3cc(Cl)ccc3-n3cnnn3)c2)cc1 | 0.023 | 10.5 | > 30.2 | 1.85 | 12.5 | > 29.7 | > 13.4 | 29.5 | > 6.218 | 1.13 | > 13.3 | >40 | bioavailability [11]: 34%; F (Canis familiaris [12]): 53%; Vd [15]: 3.9 L/kg; half-life [16]: 8 h; AUC [17]: 0.267 µM·h; AUC (Canis familiaris [18]): 1.878 µM·h; clearance (Canis familiaris [21]): 6.1 mL/min/kg |
| COC(=O)Nc1ccc(-c2cc([C@H](Cc3ccccc3)NC(=O)[C@H]3CC[C@H](CN)CC3)ncn2)cc1 | 0.0091 |  |  |  |  |  |  |  |  |  |  | 1.2 | AUC [22]: 0.195 µM·h; Vd [23]: 5.4 L/kg; half-life [24]: 3.2 h; bioavailability [25]: 66%; clearance [26]: 0.45 mL/min/kg |

Second part, led by results:

| Ki (Coagulation factor XI) [µM] | Ki [13] [µM] | Ki [14] [µM] | Ki (Plasma kallikrein) [µM] | Ki (Plasminogen) [µM] | Ki [19] [µM] | Ki (Coagulation factor VII) [µM] | Ki [20] [µM] | Ki (Trypsin) [µM] | Ki (Coagulation factor X) [µM] | Ki (Prothrombin) [µM] | SMILES | EC1.5 (Plasma) [µM] | further results |
| --- | --- | --- | --- | --- | --- | --- | --- | --- | --- | --- | --- | --- | --- |
| 0.0024 |  |  |  |  |  |  |  |  |  |  | COC(=O)Nc1ccc(-c2cc([C@H](Cc3ccccc3)NC(=O)[C@H]3CC[C@H](CN)CC3)[nH]c(=O)c2)cc1 | 0.4 | bioavailability [6]: < 1%; AUC [7]: 0.01 µM·h; clearance [8]: 0.283 mL/min/kg; Vd [9]: 0.8 L/kg; half-life [10]: 1.1 h |
| 0.0063 | > 21.9 | > 30.2 | 0.042 | > 22.1 | > 14.1 | > 12.2 | > 20.8 | 0.101 | > 9 | > 12.6 | COC(=O)Nc1ccc(-c2ccnc([C@H](Cc3ccccc3)NC(=O)[C@H]3CC[C@H](CN)CC3)c2)cc1 | 2.6 | Vd [27]: 10 L/kg; AUC [28]: 0.194 µM·h; half-life [29]: 2.7 h; clearance [30]: 0.9 mL/min/kg; bioavailability [31]: 63%; Ki (Coagulation factor IX): > 34.9 µM |

From ChEMBL document CHEMBL3779805, “Orally bioavailable pyridine and pyrimidine-based Factor XIa inhibitors: Discovery of the methyl N-phenyl carbamate P2 prime group” (Bioorg Med Chem, 2016)
